From paper PMC3641321 (Blood Cancer Journal, 2013)
Where “and” joins values, the source holds several entries; their conditions need not be identical. Equal values may be shown once. Entries after “also recorded” stand apart in the source; their conditions may differ. Marks after values point to notes of the source that are not given here.

Columns and labels:
JAK2 [1] = biological target: T1, JAK2 (Homo sapiens, UniProt O60674); assay: JAK LanthaScreen Kinase Assay; conditions: Biochemical measurement of JAK inhibition, JAK2 IC50±s.d., Table 1
JAK3 = biological target: T2, JAK3 (Homo sapiens, UniProt P52333); assay: JAK LanthaScreen Kinase Assay; conditions: second-tier biochemical / LanthaScreen assay
T2 sequence (P52333 1-1124): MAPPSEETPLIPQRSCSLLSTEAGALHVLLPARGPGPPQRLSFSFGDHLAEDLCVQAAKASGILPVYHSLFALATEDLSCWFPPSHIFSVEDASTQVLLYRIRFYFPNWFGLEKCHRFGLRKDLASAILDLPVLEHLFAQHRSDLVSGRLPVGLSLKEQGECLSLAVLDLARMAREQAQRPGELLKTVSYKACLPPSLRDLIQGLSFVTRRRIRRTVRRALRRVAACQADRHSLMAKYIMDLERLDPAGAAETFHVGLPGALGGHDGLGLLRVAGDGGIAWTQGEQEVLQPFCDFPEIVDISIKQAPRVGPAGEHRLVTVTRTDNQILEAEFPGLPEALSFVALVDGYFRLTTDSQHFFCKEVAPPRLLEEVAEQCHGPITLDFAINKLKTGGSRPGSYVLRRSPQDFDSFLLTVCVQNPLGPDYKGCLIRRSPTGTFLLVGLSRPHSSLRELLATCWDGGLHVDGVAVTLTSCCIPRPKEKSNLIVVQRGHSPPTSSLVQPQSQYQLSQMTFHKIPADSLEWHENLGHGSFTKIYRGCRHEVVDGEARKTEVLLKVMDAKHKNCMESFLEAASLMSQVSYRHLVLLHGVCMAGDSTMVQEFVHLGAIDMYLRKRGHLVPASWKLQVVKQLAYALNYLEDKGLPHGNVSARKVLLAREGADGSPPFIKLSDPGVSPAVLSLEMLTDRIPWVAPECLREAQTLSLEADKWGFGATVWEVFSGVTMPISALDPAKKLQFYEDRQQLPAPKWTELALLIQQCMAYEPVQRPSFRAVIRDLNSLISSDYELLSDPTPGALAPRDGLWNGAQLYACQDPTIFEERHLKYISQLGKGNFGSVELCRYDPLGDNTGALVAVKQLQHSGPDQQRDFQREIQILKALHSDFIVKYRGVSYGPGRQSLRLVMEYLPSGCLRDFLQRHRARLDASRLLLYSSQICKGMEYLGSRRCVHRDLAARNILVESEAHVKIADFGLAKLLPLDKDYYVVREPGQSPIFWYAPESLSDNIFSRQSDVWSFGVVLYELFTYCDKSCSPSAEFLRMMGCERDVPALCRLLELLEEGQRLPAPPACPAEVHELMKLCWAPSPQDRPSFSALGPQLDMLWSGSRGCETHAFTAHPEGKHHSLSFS

JAK3/JAK1 heterodimer = JAK3/JAK1 heterodimer (Homo sapiens, UniProt P23458+P52333); assay: Cellomics pSTAT5 assay, IL-2-stimulated NK-92 cells; assay type: cell-based
Summary of the method: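 NK-92 cells were kept overnight in MEM Alpha with 0.3% FBS and 0.3% horse serum, then plated with DMSO or a 10-point 1:3 dilution series (20 to 0.001 μM) for 10 min. IL-2 (0.5 μg/ml) was then added for 20 min. Cells were fixed, stained for pSTAT5 (pY694) with Alexa Fluor 647 and Hoechst, and imaged. IC50 came from a four-parameter logistic fit.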

[2] = test system: cytotoxic T-cells, CD3+CD8a+; assay: 14-day rat immunotoxicology, flow cytometry; assay type: in vivo, Sprague-Dawley rats; conditions: for Change in cytotoxic T-cells, CD3+CD8a+, peripheral blood / Change in cytotoxic T-cells, CD3+CD8a+, spleen: gavage, Compound 1 15 mg/kg, Compound 2 (LY2784544) 30 mg/kg; for Percentage of T-cytotoxic cells (peripheral blood and splenic): pharmacologically active exposures, result in words
JAK2 [3] = biological target: T1, JAK2; assay: Cellomics pSTAT5 assay, EPO-stimulated TF-1 cells; assay type: cell-based
Summary of the method: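 TF-1 cells were starved overnight in RPMI with 0.6% FBS, then plated at 2 × 10^5 cells/well with DMSO or a 10-point 1:3 dilution series (20 to 0.001 μM). After 10 min, erythropoietin (1.6 units/ml) was added for 20 min. Cells were fixed, stained with anti-pSTAT5 (pY694) Alexa Fluor 647 and Hoechst, and imaged. IC50 came from a four-parameter logistic fit.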

TEL-JAK1 = TEL-JAK1 (Homo sapiens, UniProt P23458+P41212); assay: AlphaScreen SureFire pSTAT5 assay, Ba/F3 TEL-JAK1; assay type: cell-based
TEL-JAK2 = TEL-JAK2 (Homo sapiens, UniProt O60674+P41212); assay: AlphaScreen SureFire pSTAT5 assay, Ba/F3 TEL-JAK2; assay type: cell-based
TEL-JAK3 = TEL-JAK3 (Homo sapiens, UniProt P41212+P52333); assay: AlphaScreen SureFire pSTAT5 assay, Ba/F3 TEL-JAK3; assay type: cell-based
[4] = test system: Ba/F3 cells expressing JAK2V617F; assay: MTS cell proliferation assay, Ba/F3 JAK2V617F; assay type: cell-based, murine; conditions: Mus musculus, BaF3, 72 h, read-out: Cell proliferation assay V617F IC50±s.d.
[5] = test system: Ba/F3 cells expressing JAK2V617F; assay: Caspase-Glo 3/7 apoptosis assay; assay type: cell-based, murine; conditions: Mus musculus, BaF3, 18 h, read-out: Induction of apoptosis EC50 (Caspase3/7-glo)
[6] = test system: JAK2V617F signaling in Ba/F3-JAK2V617F-GFP ascitic tumor cells; assay: In vivo target inhibition, pSTAT5 in mouse ascitic tumor model; design: species or system SCID mice
Summary of the method: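 Ascitic tumors were grown in CB17 SCID mice for 7 days after intraperitoneal implantation of 1 × 10^7 Ba/F3-JAK2V617F-GFP cells. A single oral gavage dose (2.5–80.0 mg/kg, six animals/group) was given and tumor cells were collected 30 min later. For time courses, 20, 40 or 80 mg/kg was given with collection at 0.25–6.0 h. Cells were fixed, stained 2 h for pSTAT5 (pY694), and analysed by flow cytometry. Statistics used ANOVA with Dunnett's test and a four-parameter logistic fit.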

[7] = test system: Ba/F3-JAK2V617F-GFP tumor burden; assay: 14-day in vivo efficacy, JAK2V617F-induced mouse MPN model; design: species or system SCID mice
Summary of the method: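 SCID mice received 1 × 10^7 Ba/F3-JAK2V617F-GFP cells intravenously (six mice/group). Twice-daily oral gavage at 2.5–80.0 mg/kg started 7 days after infusion and ran 14 days. Endpoints were complete blood counts from cardiac puncture, spleen weight, and FACS of splenocytes for total number and percentage of GFP-positive cells. Dunnett's test at α=0.05.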

[8] = test system: Ba/F3-JAK2V617F-GFP tumor cells, erythroid progenitors, peripheral blood counts; assay: 8-day mouse hematologic disease model, hematopoiesis; assay type: in vivo, SCID mice; conditions: result in words
Summary of the method: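 This was an 8-day version of the intravenous Ba/F3-JAK2V617F-GFP SCID mouse model. Dosing at 5, 20, 40 or 80 mg/kg began one day before tumor cell infusion and continued twice daily for 8 days. Splenocytes were analysed by FACS for GFP-positive tumor cells and for erythroid progenitors stained with Ter119-APC and CD71-PE, with 7-AAD excluding nonviable cells. Peripheral blood counts were also taken.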

[9] = 14-day rat pilot toxicology study; assay type: in vivo; conditions: 30, 60, or 100 mg/kg
JAK2V617F [10] = biological target: T3, JAK2V617F (Homo sapiens, UniProt O60674, V617F); assay: Western blot pSTAT5, Ba/F3 JAK2V617F; assay type: cell-based; conditions: 50 nM–20 μM, 2 h
wild-type JAK2 = wild-type JAK2 (Homo sapiens, UniProt O60674); assay: Western blot pSTAT5, IL-3-stimulated Ba/F3 wild-type JAK2; assay type: cell-based; conditions: Ba/F3 wild-type JAK2, 50 and 200 nM
JAK2V617F [11] = biological target: T3, JAK2V617F; assay: Western blot pSTAT5, HEK293T JAK2V617F; assay type: cell-based; conditions: HEK293 cells expressing JAK2V617F, 1 h
JAK2 H538Q = JAK2 H538Q (Homo sapiens, UniProt O60674, H538Q); assay: Western blot pSTAT5, HEK293T JAK2 H538Q; assay type: cell-based; conditions: HEK293 cells expressing JAK2 H538Q, 1 h
JAK2 R564Q = JAK2 R564Q (Homo sapiens, UniProt O60674, R564Q); assay: Western blot pSTAT5, HEK293T JAK2 R564Q; assay type: cell-based; conditions: HEK293 cells expressing JAK2 R564Q, 1 h
JAK2Y931C = JAK2Y931C (Homo sapiens, UniProt O60674, Y931C); assay: Western blot pSTAT5, HEK293T JAK2Y931C; assay type: cell-based; conditions: HEK293 cells expressing JAK2Y931C, 1 h
JAK2V617F [12] = biological target: T3, JAK2V617F; assay: AlphaScreen SureFire pSTAT5 assay, Ba/F3-JAK2V617F; assay type: cell-based
[13] = biological target: IL-3-activated wild-type JAK2 (Homo sapiens, UniProt O60674); assay: AlphaScreen SureFire pSTAT5 assay, IL-3-stimulated Ba/F3 wild-type JAK2; assay type: cell-based
Sequence of IL-3-activated wild-type JAK2 (O60674 whole entry): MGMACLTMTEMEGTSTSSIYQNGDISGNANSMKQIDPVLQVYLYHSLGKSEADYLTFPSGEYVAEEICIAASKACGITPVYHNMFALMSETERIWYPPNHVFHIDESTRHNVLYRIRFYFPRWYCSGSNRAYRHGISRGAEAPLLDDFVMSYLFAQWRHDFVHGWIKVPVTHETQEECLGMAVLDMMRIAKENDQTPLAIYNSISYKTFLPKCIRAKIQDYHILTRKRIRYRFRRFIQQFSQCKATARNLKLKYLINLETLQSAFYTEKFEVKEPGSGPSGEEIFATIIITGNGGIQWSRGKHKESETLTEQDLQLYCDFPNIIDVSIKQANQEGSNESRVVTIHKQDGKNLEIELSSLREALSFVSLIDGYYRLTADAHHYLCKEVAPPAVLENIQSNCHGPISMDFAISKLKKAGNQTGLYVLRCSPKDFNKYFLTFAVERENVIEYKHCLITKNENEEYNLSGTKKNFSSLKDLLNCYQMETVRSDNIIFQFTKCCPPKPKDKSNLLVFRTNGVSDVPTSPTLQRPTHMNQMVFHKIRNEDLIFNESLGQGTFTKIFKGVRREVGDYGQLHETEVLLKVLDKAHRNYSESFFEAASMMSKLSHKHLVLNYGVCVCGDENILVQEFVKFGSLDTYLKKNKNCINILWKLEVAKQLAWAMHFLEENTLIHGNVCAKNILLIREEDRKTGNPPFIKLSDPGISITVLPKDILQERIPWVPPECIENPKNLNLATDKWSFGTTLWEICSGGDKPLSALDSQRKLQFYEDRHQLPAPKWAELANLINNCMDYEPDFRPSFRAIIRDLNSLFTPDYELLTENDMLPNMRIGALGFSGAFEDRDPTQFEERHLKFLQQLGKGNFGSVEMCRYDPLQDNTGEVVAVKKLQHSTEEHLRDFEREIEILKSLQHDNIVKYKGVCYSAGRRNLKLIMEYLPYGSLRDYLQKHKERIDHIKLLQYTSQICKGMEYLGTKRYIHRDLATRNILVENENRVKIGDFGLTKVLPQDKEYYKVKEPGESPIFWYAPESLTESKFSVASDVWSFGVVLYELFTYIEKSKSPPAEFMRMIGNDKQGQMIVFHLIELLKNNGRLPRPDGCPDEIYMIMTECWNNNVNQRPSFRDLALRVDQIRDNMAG

T3 sequence (O60674 whole entry V617F): as the sequence (O60674 whole entry) above, with V617F counted along it
T1 sequence (O60674 whole entry): as the sequence (O60674 whole entry) above
Sequence of TEL-JAK1 (P23458 875-1154 limits assumed, one chain of several): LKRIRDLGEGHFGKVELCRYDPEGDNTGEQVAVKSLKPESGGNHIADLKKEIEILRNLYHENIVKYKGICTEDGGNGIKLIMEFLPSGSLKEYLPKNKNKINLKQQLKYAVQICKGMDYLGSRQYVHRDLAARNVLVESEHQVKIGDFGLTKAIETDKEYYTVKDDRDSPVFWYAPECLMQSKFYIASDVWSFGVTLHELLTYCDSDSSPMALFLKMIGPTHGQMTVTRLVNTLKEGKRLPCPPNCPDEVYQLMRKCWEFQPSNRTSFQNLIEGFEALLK
Sequence of TEL-JAK2 (O60674 840-1132 limits assumed, one chain of several): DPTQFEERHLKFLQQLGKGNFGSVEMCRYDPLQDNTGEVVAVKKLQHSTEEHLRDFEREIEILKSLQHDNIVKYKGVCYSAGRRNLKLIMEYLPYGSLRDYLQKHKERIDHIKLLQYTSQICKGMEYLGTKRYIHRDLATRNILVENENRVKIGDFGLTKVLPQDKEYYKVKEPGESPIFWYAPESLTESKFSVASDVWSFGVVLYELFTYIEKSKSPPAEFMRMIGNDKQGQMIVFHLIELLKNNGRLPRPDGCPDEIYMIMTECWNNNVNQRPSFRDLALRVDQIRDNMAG
Sequence of JAK3/JAK1 heterodimer (P23458 whole entry, one chain of several): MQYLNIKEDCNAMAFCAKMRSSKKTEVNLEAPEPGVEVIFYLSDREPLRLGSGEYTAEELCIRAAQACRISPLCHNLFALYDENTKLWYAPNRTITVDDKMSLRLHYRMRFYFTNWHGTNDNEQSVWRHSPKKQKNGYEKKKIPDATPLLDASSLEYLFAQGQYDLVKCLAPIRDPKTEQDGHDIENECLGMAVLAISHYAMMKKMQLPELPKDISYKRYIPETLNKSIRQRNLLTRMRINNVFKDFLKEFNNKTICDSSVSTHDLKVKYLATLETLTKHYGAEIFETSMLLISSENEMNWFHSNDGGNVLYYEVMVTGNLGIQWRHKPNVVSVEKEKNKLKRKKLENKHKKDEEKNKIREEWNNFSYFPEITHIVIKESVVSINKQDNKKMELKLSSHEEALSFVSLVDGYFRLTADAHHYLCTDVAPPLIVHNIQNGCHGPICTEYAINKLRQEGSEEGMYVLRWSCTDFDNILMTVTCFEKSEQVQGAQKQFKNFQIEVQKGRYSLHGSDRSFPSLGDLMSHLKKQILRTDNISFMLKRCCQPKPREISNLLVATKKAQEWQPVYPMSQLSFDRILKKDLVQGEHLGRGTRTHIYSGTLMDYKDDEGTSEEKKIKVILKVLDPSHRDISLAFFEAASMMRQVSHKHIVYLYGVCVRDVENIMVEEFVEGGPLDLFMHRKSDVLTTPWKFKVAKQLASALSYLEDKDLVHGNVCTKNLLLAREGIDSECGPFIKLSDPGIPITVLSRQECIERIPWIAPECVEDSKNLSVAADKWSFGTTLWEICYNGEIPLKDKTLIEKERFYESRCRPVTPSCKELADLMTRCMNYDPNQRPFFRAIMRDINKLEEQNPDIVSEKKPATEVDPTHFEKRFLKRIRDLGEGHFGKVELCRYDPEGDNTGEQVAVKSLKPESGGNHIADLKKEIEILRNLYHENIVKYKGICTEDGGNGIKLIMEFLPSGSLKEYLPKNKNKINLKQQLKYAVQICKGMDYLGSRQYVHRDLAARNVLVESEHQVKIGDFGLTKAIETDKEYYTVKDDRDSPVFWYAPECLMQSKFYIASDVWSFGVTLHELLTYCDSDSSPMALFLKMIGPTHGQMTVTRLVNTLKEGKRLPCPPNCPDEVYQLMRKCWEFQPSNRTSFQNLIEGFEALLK
Sequence of JAK3/JAK1 heterodimer (P14784 27-551 partner, one chain of several): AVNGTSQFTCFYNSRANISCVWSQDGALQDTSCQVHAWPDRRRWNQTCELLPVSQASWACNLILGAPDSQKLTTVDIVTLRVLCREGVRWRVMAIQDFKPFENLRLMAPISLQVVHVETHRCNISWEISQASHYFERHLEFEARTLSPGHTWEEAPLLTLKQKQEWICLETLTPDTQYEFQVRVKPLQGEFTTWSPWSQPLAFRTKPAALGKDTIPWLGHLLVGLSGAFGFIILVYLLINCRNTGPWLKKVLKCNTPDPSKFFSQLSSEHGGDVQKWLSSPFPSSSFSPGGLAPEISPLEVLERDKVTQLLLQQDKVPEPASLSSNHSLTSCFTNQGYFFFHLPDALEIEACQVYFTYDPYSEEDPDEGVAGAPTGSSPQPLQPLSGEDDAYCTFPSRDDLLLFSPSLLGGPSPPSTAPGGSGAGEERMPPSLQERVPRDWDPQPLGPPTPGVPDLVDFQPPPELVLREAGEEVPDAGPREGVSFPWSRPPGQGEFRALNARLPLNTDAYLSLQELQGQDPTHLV
Sequence of JAK3/JAK1 heterodimer (P31785 23-369 partner, one chain of several): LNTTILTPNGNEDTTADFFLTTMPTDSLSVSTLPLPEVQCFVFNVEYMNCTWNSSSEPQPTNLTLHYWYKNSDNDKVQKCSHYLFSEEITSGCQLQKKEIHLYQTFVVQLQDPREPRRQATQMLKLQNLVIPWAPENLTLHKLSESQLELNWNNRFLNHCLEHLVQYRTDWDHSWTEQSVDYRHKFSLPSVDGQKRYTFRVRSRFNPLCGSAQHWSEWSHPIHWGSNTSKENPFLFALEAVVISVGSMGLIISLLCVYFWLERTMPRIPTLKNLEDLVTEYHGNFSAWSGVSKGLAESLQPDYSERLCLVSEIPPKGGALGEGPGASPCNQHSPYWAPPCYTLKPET
Sequence of JAK2Y931C (O60674 whole entry Y931C): as the sequence (O60674 whole entry) above, with Y931C counted along it
Sequence of wild-type JAK2 (O60674 whole entry): as the sequence (O60674 whole entry) above
Sequence of JAK2 R564Q (O60674 whole entry R564Q): as the sequence (O60674 whole entry) above, with R564Q counted along it
Sequence of JAK2 H538Q (O60674 whole entry H538Q): as the sequence (O60674 whole entry) above, with H538Q counted along it

## Cc1cc(Nc2ccc3ncn([C@@H]4CCc5ccc(F)cc54)c3n2)[nH]n1.Cl.Cl [Compound 1, 3-[(1R)-6-fluoro-2,3-dihydro-1H-inden-1-yl]-N-(3-methyl-1H-pyrazol-5-yl)-3H-imidazo[4,5-b]pyridin-5-amine dihydrochloride]
JAK2 [1]
  IC50: 2 nM
JAK3
  Selectivity for JAK2 over JAK3, biochemical: fourfold
JAK3/JAK1 heterodimer
  IC50: 228 ± 76 nM
[2]
  Change in cytotoxic T-cells, CD3+CD8a+, peripheral blood: −39 (P<0.05) %
  Change in cytotoxic T-cells, CD3+CD8a+, spleen: −42 (P<0.05) ^d %
  Percentage of T-cytotoxic cells (peripheral blood and splenic): statistically significant decrease

## Cc1cc(Nc2cc(CN3CCOCC3)c3nc(C)c(Cc4ccc(Cl)cc4F)n3n2)n[nH]1 [LY2784544, 3-(4-chloro-2-fluorobenzyl)-2-methyl-N-(5-methyl-1H-pyrazol-3-yl)-8-(morpholinomethyl)imidazo[1,2-b]pyridazin-6-amine]
JAK2 [3]
  IC50: 45 ± 19 nM
JAK3/JAK1 heterodimer
  IC50: 942 ± 255 nM
[2]
  Change in cytotoxic T-cells, CD3+CD8a+, peripheral blood: No change
  Change in cytotoxic T-cells, CD3+CD8a+, spleen: No change
  Percentage of T-cytotoxic cells (peripheral blood and splenic): did not decrease
TEL-JAK1
  IC50: 2900 ± 486 nM
TEL-JAK2
  IC50: 191 ± 36 nM
TEL-JAK3
  IC50: 4740 ± 738 nM
[4]
  IC50: 55 ± 4 nM
[5]
  EC50: 113 ± 0.023 nM
[6]; 30 min after oral dosing
  TEC50, plasma concentration to inhibit 50% of STAT5 phosphorylation: 699.0 ng/ml and 1.49 μM
[6]; single 40 mg/kg oral dose
  Duration of statistically significant inhibition of STAT5 phosphorylation: at least 2 h
[6]; single 80 mg/kg oral dose
  Duration of statistically significant inhibition of STAT5 phosphorylation: at least 6 h
[6]; single oral dose, 30 min after dosing, ascitic tumor cells
  TED50, dose to inhibit 50% of STAT5 phosphorylation: 12.7 mg/kg
[7]; 20 mg/kg BID, 14 days
  Spleen mass reduction: about 20%
[7]; 20 mg/kg BID, 14 days, spleen
  Decrease in GFP-positive Ba/F3-JAK2V617F cells: ~50%
[7]; 20, 40 or 80 mg/kg, BID
  Reduction of the number of Ba/F3 cells expressing JAK2V617F: ≥ 50%
[7]; oral, twice daily, 14 days, Ba/F3-JAK2V617F-GFP cells in spleen
  TED50 for tumor burden reduction: 13.7 mg/kg
[8]; 40 mg/kg (P=8 × 10^−4) and 80 mg/kg (P=8 × 10^−7) BID, 8 days
  Percentage of Ba/F3-JAK2V617F-GFP-positive cells in spleen: significantly reduced
[8]; 5–80 mg/kg BID, 8 days
  Effect on erythroid progenitor (CD71+/Ter119+) cells: no effect; also recorded: did not affect
  Effect on peripheral blood reticulocytes: no effect; also recorded: did not reduce
[8]
  Effect on platelets: no effect
[9]
  Gastric- and intestine-related toxicity: No gastric- and intestine-related toxicity was observed
JAK2V617F [10]
  Inhibition of STAT5 phosphorylation, western blot: potently inhibited
wild-type JAK2
  Inhibition of IL-3-stimulated STAT5 phosphorylation, western blot: marginal inhibition
JAK2V617F [11]
  Inhibition of STAT5 phosphorylation, western blot: effectively inhibited
JAK2 H538Q
  Inhibition of STAT5 phosphorylation, western blot: effectively inhibited
JAK2 R564Q
  Inhibition of STAT5 phosphorylation, western blot: effectively inhibited
JAK2Y931C
  Inhibition of STAT5 phosphorylation, western blot: much less potency

## Cc1cc(Nc2nc(N[C@@H](C)c3ncc(F)cn3)ncc2Cl)n[nH]1 [AZD1480, reference compound]
TEL-JAK1
  IC50: 663 ± 74 nM
TEL-JAK2
  IC50: 139 ± 47 nM
TEL-JAK3
  IC50: 2550 ± 345 nM
JAK2V617F [12]
  IC50: 19 ± 13 nM
[13]
  IC50: 181 ± 132 nM
[4]
  IC50: 43 ± 1 nM
